FGF22 binding: binders of recombinant human FGF22 by thermal shift. activity (Tm shift, normalised), % at 9.99 µM. AID 651658. SYPRO orange fluorescence; percent of sucrose octasulfate shift, DMSO zero. 340,000 tested, 1.5% active;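 active = mean Tm shift, scaled 0 neutral to 100 positive control, at about 1.3% or above, every replicate too, limit read from the data; inconclusive = no clear call, values can overlap the other calls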
Target sequence (Q9HCT0 whole entry, looked up): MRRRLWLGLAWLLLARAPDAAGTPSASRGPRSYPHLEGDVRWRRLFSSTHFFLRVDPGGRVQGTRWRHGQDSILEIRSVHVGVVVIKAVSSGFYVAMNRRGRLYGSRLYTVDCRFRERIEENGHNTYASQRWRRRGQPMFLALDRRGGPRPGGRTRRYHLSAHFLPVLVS
EWS-Fli block: EWS/Fli transcriptional activity inhibition. 350,000 tested, 0.67% active. inhibition, % at 12.6 µM. A673 NR0B1-luciferase reporter, viability-normalised;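 active = mean inhibition of at least 50% after viability correction, with every replicate also passing that limit; inconclusive = mean reaches 50% but only one of two replicates passes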;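 note: firefly luciferase signal divided by Alamar Blue viability fluorescence both relative to DMSO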
Env fusion inh: blocks HIV Env-driven cell-cell fusion; HeLa-JRFL Env/CEM21 cell fusion, luciferase; inhibition, % at 12.3 µM; 360,000 tested, 1.1% active; AID 651610;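 active = mean replicate inhibition score of at least 50 and every replicate individually at or above 50; inconclusive = only one of the two criteria met; inactive = mean below 50 and not all replicates reaching 50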
PGC1a acetyl inh: lowers PGC1a acetylation signal in U2OS cells; AlphaScreen anti-acetyl-lysine; with virally co-expressed GCN5 acetyltransferase; inhibition, % at 15.6 µM; 350,000 tested, 0.17% active; AID 651687;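 active = every replicate shows inhibition of at least 40%; inconclusive = mean inhibition at least 40% but some replicate below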
FN deposition inh: fibronectin deposition inhibition; AH1F fibroblasts, Alexa488-fibronectin deposition fluorescence, overnight; inhibition, % at 12.6 µM; 350,000 tested, 0.086% active;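 active = mean inhibition across replicates of 30% or more, regardless of how many single replicates reach that level; inconclusive = mean under 30% yet at least half of replicates reach 30%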
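Test system: AH1F fibroblast monolayer depositing Alexa488-labelled fibronectin into matrix. Input: 10000 cells per well. Technique: fluorescence, ex 485 nm, em 525 nm. Buffer or medium: DMEM plus 2% serum, read in PBS. Timing: 1 h cell adhesion before compound, then overnight fibronectin incubation. Compound: single dose, pinned. Read-out basis: inhibition from reduced deposited-fibronectin fluorescence.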
PAX8 inh HTS: lowers PAX8-driven luciferase in RMG-I cells. RMG-I TPO-luciferase reporter, SteadyGlo, 24 h. inhibition, % at 12.6 µM. 360,000 tested, 1.2% active;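 active = mean replicate inhibition at least 60% with every replicate also reaching 60%; inconclusive = only one of the two criteria is met; inactive = mean below 60% and not all replicates reaching 60%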;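 note: luciferase light reporting Pax8 driven TPO promoter activity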
A number is an active result; i = inactive; ? = inconclusive; nt = not tested or not shown; [ ] = remark or other dose. The list is not random: actives were taken first. Their share in the collection is about 3.1%.

SMILES	FGF22 binding	EWS-Fli block	Env fusion inh	PGC1a acetyl inh	FN deposition inh	PAX8 inh HTS
Cc1nc2cc(-c3ccc(Cl)cc3)nn2c(C)c1CCC(=O)NCc1ccco1	i	56.9	i	i	i	i
COc1cc(NC(=S)N2CCCC(CO)C2)c(OC)cc1Cl (stereo unspecified)	44	i	i	nt	i	i
C[C@@H]1CN([C@@H](C)CO)C(=O)c2cc(-c3cccc(F)c3)cnc2O[C@H]1CN(C)S(=O)(=O)c1cccc(F)c1	i	i	i	i	i	nt
CC(=O)N[C@H]1CC[C@@H](CC(=O)NCC2CCCCC2)O[C@@H]1CO	i	i	i	i	i	i
O=C(/C=C/c1ccc(N2CCCCC2)c([N+](=O)[O-])c1)c1ccc(O)cc1	43	i	i	i	i	i
COc1cccc(C(=O)Nc2ccc(NC(=O)c3ccco3)nc2)c1	nt	nt	nt	i	nt	nt
CCn1c(SCC(N)=O)nc2cc(S(=O)(=O)N3CCOCC3)ccc21	i	i	i	nt	i	i
CC(=NNC(=S)N1CCCC1)c1ccccn1	i	i	i	i	i	i
CN(C)C(=O)C[C@H]1CC[C@@H]2[C@H](COC[C@H](O)CN2S(=O)(=O)c2ccccc2)O1	i	nt	nt	i	i	nt
CCOC(=O)c1c(CSc2ccc(C)cc2)n(C)c2cc(Br)c(O)c(CN(C)C)c12	nt	i	87	i	i	i
Cc1ccccc1COc1ccc(/C=C(\C#N)C(N)=O)cc1	43.9	i	i	nt	i	i
O=C(Cc1ccccc1)N[C@H]1CC[C@@H](CC(=O)N2CCOCC2)O[C@@H]1CO	i	i	i	i	i	i
COc1ccccc1S(=O)(=O)N(C)C[C@H]1Oc2cc(C#CCC(C)C)ccc2S(=O)(=O)N([C@H](C)CO)C[C@@H]1C	i	i	i	i	nt	nt
CC(=O)Nc1ccc(-c2nc(C)c(C(C)=O)n2O)cc1	i	i	nt	i	nt	nt
C(=NN1CCCCCC1)c1ccc2ccccc2n1	i	88	?	i	i	nt
COc1cc(-c2cccc([C@H]3[C@@H]4C=CC[C@@H](C)[C@@H]4C(=O)N3Cc3ccccc3)c2)cc(OC)c1OC	i	i	47	i	nt	i
O=C(CCN=C1NS(=O)(=O)c2ccccc21)OCC(=O)c1ccccc1	i	i	i	nt	i	i
CCc1csc(N2[C@@H](C#N)[C@H](c3ccc(-c4cccc(F)c4)cc3)[C@@H]2CO)n1	i	i	i	i	i	i
CC[C@]12c3[nH]c4ccc(Cl)cc4c3CCN1C(=O)[C@@H](CC(=O)NC(C)(C)C)C[C@@H]2C(=O)N1CCN(C(=O)c2ccco2)CC1	i	i	i	i	i	i
CCc1nnc(NC(=O)[C@@H](NC(=O)c2cccc(S(=O)(=O)N(CC)CC)c2)C(C)C)s1	nt	nt	70	i	i	nt
C[C@H](CO)N1C[C@H](C)[C@H](CN(C)Cc2ccc(Cl)c(Cl)c2)OCCCC[C@H](C)Oc2ccc(NS(=O)(=O)c3ccc(F)cc3)cc2C1=O	i	i	88[16.7 µM]	i	i	97
Cc1ccc(S(=O)(=O)N[C@H]2CC[C@@H](CC(=O)N3CCN(c4ccccc4)CC3)O[C@H]2CO)cc1	i	i	i	i	nt	i
CNC[C@H]1Oc2ccc(NS(=O)(=O)c3ccc(F)cc3)cc2C(=O)N([C@@H](C)CO)C[C@H]1C	i	i	i	i	nt	i
O=C(Nc1ccc(F)cc1)N[C@@H]1CC[C@@H](CCNC(=O)c2ccccc2F)O[C@H]1CO	nt	i	nt	i	nt	nt
O=C(Nc1cccc(F)c1)N1CCCCN2[C@@H](CO)[C@@H](c3ccc(C#Cc4ccccc4)cc3)[C@@H]2C1	i	75.9	nt	i	nt	116.2
SMILES	FGF22 binding	EWS-Fli block	Env fusion inh	PGC1a acetyl inh	FN deposition inh	PAX8 inh HTS
O=C(NCc1ccco1)c1ccc2c(=O)n(Cc3ccco3)c(SCC(=O)N3CCCC3)nc2c1	nt	nt	i	i	i	i
Cc1ccc(S(=O)(=O)N(C)C[C@H]2Oc3c(NC(=O)Nc4cccc5ccccc45)cccc3C(=O)N([C@@H](C)CO)C[C@@H]2C)cc1	i	i	i	i	i	103
COc1cccc(/C=C2\SC(=S)N(CCCC(=O)N(CCO)c3ccccc3)C2=O)c1	i	i	i	nt	i	65
CC(C)NC(=O)N(C)C[C@H]1OCCCC[C@H](C)Oc2ccc(NS(=O)(=O)c3cccs3)cc2C(=O)N([C@@H](C)CO)C[C@@H]1C	i	i	i	i	i	i
Cc1ccc2sc(NC(=O)CN3C(=O)CCC3=O)nc2c1C	i	i	i	i	i	i
COc1cccc(N2CCN(c3nc(-c4ccccc4C)cc(=O)[nH]3)CC2)c1	i	i	i	nt	i	69.6
CCNC(=O)C[C@H]1CC[C@H]2[C@H](COc3ccc(NC(=O)Nc4cccc(F)c4)cc3C(=O)N2C)O1	i	i	i	i	i	i
CCOC(=O)/C(=C/c1ccc(OC(=O)c2ccncc2)cc1)C(C)=O	43.9	i	i	i	i	i
NS(=O)(=O)c1ccc(N/C=C\C(=O)c2ccncc2)cc1	43.0	i	i	nt	i	i
CCN(C(=S)Nc1cc(S(=O)(=O)N2CCOCC2)ccc1Cl)c1cccc2ccccc12	i	i	i	nt	i	i
CO[C@@H]1CN(C)C(=O)c2ccc(NC(=O)C3CC3)cc2OC[C@@H](C)N(C(=O)c2ccncc2)C[C@H]1C	i	i	i	i	i	i
O=C(Cn1ncc2c(=O)oc3ccccc3c21)N1CCC(N2CCCCC2)CC1	i	i	74	i	i	i
COc1ccc2c(c1)C(SCC(=O)NCCc1ccc(Cl)cc1)CC(C)(C)O2 (stereo unspecified)	i	i	62.6	i	i	i
CC(C)NC(=O)Nc1ccc2c(c1)CC(=O)N([C@@H](C)CO)C[C@H](C)[C@@H](CN(C)CC1CC1)O2	i	nt	i	i	i	i
CN1c2ccc(-c3ccc(C#N)cc3)cc2[C@@H]2[C@@H](CCN2S(=O)(=O)c2cccc(F)c2)[C@H]1CO	i	i	nt	i	i	i
CCN1/C(=C2\C(=O)N(c3ccccc3)N=C2C)C=Cc2cc(C)ccc21	43	i	i	nt	i	i
CC(C)C[C@@H](C(=O)O)N(Cc1cccc(CN([C@@H](CC(C)C)C(=O)O)S(C)(=O)=O)c1)S(C)(=O)=O	i	i	61	i	i	i
Cn1nc(C(C)(C)C)cc1NC(=O)C1(C)CCN1C(=O)Cc1ccc(-c2ccccc2)cc1 (stereo unspecified)	i	i	62	i	i	i
COc1ccc2c3c([nH]c2c1)[C@H](CO)N(C(=O)Nc1cccc(F)c1)CC31CCN(S(=O)(=O)c2cccc(C)c2)CC1	nt	i	nt	i	i	106
O=S(=O)(c1ccc(F)cc1)N1CCCC1	i	i	i	i	i	i
Cc1ccc(S(=O)(=O)Nc2ccc3c(c2)C(=O)N([C@@H](C)CO)C[C@H](C)[C@@H](CN(C)Cc2ccc(C(F)(F)F)cc2)OCCCC[C@H](C)O3)cc1	i	i	i	i	i	79.8
COc1ccc(S(=O)(=O)Nc2ccc3c(c2)C(=O)N([C@H](C)CO)C[C@@H](C)[C@@H](CN(C)Cc2ccc(C(=O)O)cc2)OCCCC[C@H](C)O3)cc1	i	i	i	i	nt	i
Nc1c(C(=O)Nc2cccc(C(=O)O)c2)sc2nc3c(cc12)CCCC3	i	85	i	i	i	85
O=C(NCC[C@@H]1CC[C@@H](NS(=O)(=O)c2ccc(F)cc2)[C@@H](CO)O1)Nc1ccc(Cl)cc1	i	i	i	i	i	i
CCOCC(=O)Nc1ccccc1C(=O)N1CCOCC1	44.1	i	i	nt	i	i

Bioassay records from PubChem BioAssay.
